Experimental findings from ChEMBL document CHEMBL3045132, “Synthesis and antiviral activity of novel chiral cyanoacrylate derivatives” (2005) are described below.

Type in all cases: functional
The test system of test [1] is Tobacco mosaic virus. The test is described as follows: Antiviral activity against Tobacco mosaic virus (TMV) inoculated in whole leaves of Nicotiana tabacum L. assessed as curative effect measured as local lesion number at 500 mg/l after 3 to 4 days. The essentials:
(§1)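 Same-age N. tabacum L. leaves dipped-inoculated over the whole leaf with TMV at 6 × 10^-3 mg/mL, then washed with water and dried. Compound solution smeared on left half, solvent on right half as control. Local lesions counted 3-4 days after inoculation; three repetitions. Inhibition (%) calculated from control versus treated average lesion numbers.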

Test [2] has as its system Echinochloa crus-galli. The test is described as follows: Herbicidal activity against Echinochloa crus-galli (barnyard grass) assessed as inhibition effect at 1500 g/ha sprayed to the stem and leaves after seed germination. The essentials: (§2)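 Post-emergence: compounds sprayed onto stems and leaves after seed germination; equal amount of water sprayed as control. Aerial tissue fresh weight measured 10 days after treatment; activity expressed as percent inhibition of aerial fresh weight.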

The test system of test [3] is Brassica rapa subsp. oleifera. Description: Herbicidal activity against Brassica rapa subsp. oleifera assessed as inhibition effect at 1500 g/ha sprayed to the stem and leaves after seed germination. The procedure, abridged:
as §2

Test [4] has as its system Amaranthus retroflexus. Description: Herbicidal activity against Amaranthus retroflexus assessed as inhibition effect at 1500 g/ha sprayed soil immediately after seed planting. The procedure, abridged: (§3)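 Pre-emergence: compounds sprayed onto soil immediately after seed planting; equal amount of water sprayed as control. Aerial tissue fresh weight measured 10 days after treatment; activity expressed as percent inhibition of aerial fresh weight.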

Test [5] has as its system Tobacco mosaic virus. Description: Antiviral activity against Tobacco mosaic virus (TMV) inoculated in left side of Nicotiana tabacum L. leaves assessed as inhibition of local lesion number at 500 mg/l measured after 3 to 4 days. The essentials: (§4)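 Half-leaf test on Nicotiana tabacum L.: TMV mixed with an equal volume of compound solution for 30 min, then inoculated on the left half-leaf; right half received virus plus solvent as control. Local lesions counted 3-4 days after inoculation; three repetitions. Inhibition (%) = (control lesions − treated lesions)/control lesions.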

The subject of test [6] is Brassica rapa subsp. oleifera. The test is described as follows: Herbicidal activity against Brassica rapa subsp. oleifera assessed as inhibition effect at 1500 g/ha sprayed soil immediately after seed planting. The essentials: as §3
In test [7] the test system is Echinochloa crus-galli. The test is described as follows: Herbicidal activity against Echinochloa crus-galli (barnyard grass) assessed as inhibition effect at 1500 g/ha sprayed soil immediately after seed planting. The essentials: as §3
Test [8] relates to PC-3. The test is described as follows: Antiproliferative activity against Homo sapiens (human) PC3 cells at 5 uM measured after 72 hr by MTT assay. The settings on record: PC-3, 72 h. The procedure, abridged: (§5)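 Cells plated at 3 × 10³/well in F-12 (PC3) or RPMI 1640 (A431) with 10% fetal bovine serum; compounds dissolved in DMSO, diluted in medium, exposed 72 h; vehicle control 0.1% DMSO. MTT cleavage to formazan read at 550 nm. Inhibition rate (%) = (A1 − A2)/A1 × 100, A1 untreated and A2 treated mean optical density; values as mean ± s.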
In general terms: Formazan colour is commonly taken as a measure of viable cells.

Test [9] deals with Amaranthus retroflexus. Description: Herbicidal activity against Amaranthus retroflexus assessed as inhibition effect at 1500 g/ha sprayed to the stem and leaves after seed germination. The essentials:
as §2

The subject of test [10] is A-431. The test is described as follows: Antiproliferative activity against Homo sapiens (human) A431 cells at 5 uM measured after 72 hr by MTT assay. Particulars: A-431, 72 h. The procedure, abridged: as §5
The test system of test [11] is Tobacco mosaic virus. The test is described as follows: Antiviral activity against Tobacco mosaic virus (TMV) inoculated in whole leaves of Nicotiana tabacum L. assessed as curative effect measured as local lesion number at 50 mg/l after 3 to 4 days. The procedure, abridged:
as §1

The test system of test [12] is Tobacco mosaic virus. Description: Antiviral activity against Tobacco mosaic virus (TMV) inoculated in left side of Nicotiana tabacum L. leaves assessed as inhibition of local lesion number at 50 mg/l measured after 3 to 4 days. The procedure, abridged: as §4

In general, inhibition refers to the share of the control response that was lost under treatment. In the case of `CCOC(=O)/C(C#N)=C(/Nc1ccc(C(F)(F)F)cc1)N[C@H](C)c1ccccc1`, the inhibition at 500 µg/mL in test [1] is 39.1%; in test [5], 28.9%. Moreover, the inhibition at 1500 g/ha in test [2] was 2.86%; in [3], 0%; in [4] it was 0%; in test [6], 16.1%; in test [7], 11.4%; in [9] it was 0%. The inhibition at 5 µM turned out to be 59.4% in test [8] and 43.1% in test [10].

Turning to `CCOC(=O)/C(C#N)=C(/Nc1ccc(C(F)(F)F)cc1)N[C@@H](C)c1ccccc1`, the inhibition at 500 µg/mL in test [1] came out at 15.2%; in test [5], 6.1%. Also, the inhibition at 1500 g/ha in test [2] was determined as 5.71%; in test [3], 30.5%; in test [4], 10.5%; in test [6], 21.4%; in test [7], 10%; in [9], 0%. For the same compound, the inhibition at 5 µM in test [8] is 49.1%; in test [10], 39.9%.

As to `CCOC(=O)/C(C#N)=C(/Nc1ccc(Br)cc1)N[C@H](C)c1ccccc1`, the inhibition at 500 µg/mL stood at 12.3% in test [1] and 53.4% in test [5]. The inhibition at 1500 g/ha in test [2] is 0%; in [3], 10.9%; in test [4] it was 0%; in [6], 5.38%; in test [7], 4.29%; in [9] it was 0%. The inhibition at 5 µM was 1.5% in test [8] and 16.1% in [10].

With `CCOC(=O)/C(C#N)=C(/Nc1ccc(Br)cc1)N[C@@H](C)c1ccccc1`, the inhibition at 500 µg/mL in [1] turned out to be 3.4%; in test [5], 0%. Besides, the inhibition at 1500 g/ha in test [2] came to 34.3%; in [3], 35.3%; in [4], 0%; in [6], 1.29%; in [7], 10%; in test [9] it was 0%. The inhibition at 5 µM in test [8] came out at 24.7%; in test [10], 19.3%.

With `CCOC(=O)/C(C#N)=C(/Nc1ccc([N+](=O)[O-])cc1)N[C@H](C)c1ccccc1`, the inhibition at 500 µg/mL in test [1] was 43.1%; in [5], 89.1%. Moreover, the inhibition at 1500 g/ha in [2] came to 0%; in [3], 17.2%; in [4], 0%; in test [6], 21.4%; in test [7], 18.6%; in [9], 0%. Further, the values for the inhibition at 5 µM in [8] and in test [10] were 2.9% and 23.6%, respectively.

For the compound `CCOC(=O)/C(C#N)=C(/Nc1ccc([N+](=O)[O-])cc1)N[C@@H](C)c1ccccc1`, the inhibition at 500 µg/mL in [1] was 13.1%; in [5] it was 5.3%. Besides, the inhibition at 1500 g/ha in [2] is 13.3%; in test [3], 32.1%; in [4], 0%; in test [6], 25%; in [7], 14.3%; in test [9] it was 0%. Also, the figures for the inhibition at 5 µM in test [8] and in test [10] were 0.7% and 18.1%, respectively.

Turning to `CCOC(=O)/C(C#N)=C(/NNC(=O)c1cc(OC)c(OC)c(OC)c1)N[C@H](C)c1ccccc1`, the inhibition at 500 µg/mL in [1] came to 26.7%; in test [5], 46.4%. The inhibition at 1500 g/ha in test [2] came out at 7.62%; in test [3], 3.13%; in test [4], 26.3%; in test [6] it was 0%; in test [7], 5.71%; in test [9] it was 0%. In addition, the figures for the inhibition at 5 µM in test [8] and in test [10] were 32.1% and 25.1%, respectively.

Turning to `CCOC(=O)/C(C#N)=C(/NNC(=O)c1cc(OC)c(OC)c(OC)c1)N[C@@H](C)c1ccccc1`, the inhibition at 500 µg/mL came out at 12.1% in test [1] and 7.5% in [5]. For the same compound, the inhibition at 1500 g/ha in test [2] is 0%; in test [3] it was 18.8%; in test [4], 10.5%; in [6], 0%; in [7], 7.14%; in [9], 0%. In addition, the inhibition at 5 µM amounted to 3.2% in [8] and 29.4% in test [10].

On to `COc1ccc2c3c(c4cc(OC)c(OC)cc4c2c1)C[C@H]1CCCN1C3` [(-)-ANTOFINE], for which the values for the inhibition at 50 µg/mL in test [11] and in test [12] were 29.2% and 14%, respectively.

Consider `O=c1[nH]cc(F)c(=O)[nH]1` [FLUOROURACIL], for which the inhibition at 5 µM in test [8] was 41.1%; in [10], 30.7%.

As for `CNCC(=O)N[C@@H](CO)C(=O)N[C@H]1[C@H](O)[C@@H](O)[C@H](n2ccc(N)nc2=O)O[C@@H]1C(N)=O` [NINGNANMYCIN], the results for the inhibition at 500 µg/mL in test [1] and in [5] were 28.9% and 88.9%, respectively.
